From ChEMBL document CHEMBL4184223 (Bioorg Med Chem Lett, 2018)
Calls of active or inactive are those of the source. No cut-off for these calls is given here.

Columns and labels:
[1] = tested on: Cortical neurone; experiment: Neuroprotective activity against amyloid beta (1 to 42) peptide-induced cytotoxicty in CD1 mouse primary cortical neurons assessed as increase in cell viability at 0.1 to 10 uM pre-incubated for 1 hr before amyloid beta (1 to 42) addition and measured after 24 hrs by CCK8 assay; format: functional, cell-based
[2] = Toxicity in African green monkey CV1 cells assessed as effect on cell viability incubated for 24 hrs by CCK8 assay
[3] = tested on: BV-2 (Mus musculus); experiment: Antiinflammatory activity in mouse BV-2 cells assessed as inhibition of LPS-induced TNF-alpha production at 20 nM pre-incubated for 1 hr before LPS stimulation for 23 hrs by ELISA method
[4] = tested on: Cortical neurone; experiment: Toxicity in CD1 mouse primary cortical neurons assessed as effect on cell viability at 0.01 to 1 uM incubated for 24 hrs by CCK8 assay; format: cell-based
How it was run: (§1)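 Primary cortical neuron cultures were given compound alone across a concentration range, without Aβ. Cell viability was measured by CCK8 and expressed as percent reduction in viable cells. Data are mean ± SD of three independent experiments.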

[5] = tested on: Cortical neurone; experiment: Neuroprotective activity against amyloid beta (1 to 42) peptide-induced cytotoxicty in CD1 mouse primary cortical neurons assessed as increase in cell viability at 1 to 10 nM pre-incubated for 1 hr before amyloid beta (1 to 42) addition and measured after 24 hrs by CCK8 assay; format: functional, cell-based
[6] = tested on: Cortical neurone; experiment: Neuroprotective activity against amyloid beta (1 to 42) peptide-induced cytotoxicty in CD1 mouse primary cortical neurons assessed as increase in cell viability at 0.01 to 1 nM pre-incubated for 1 hr before amyloid beta (1 to 42) addition and measured after 24 hrs by CCK8 assay; format: functional
[7] = tested on: BV-2 (Mus musculus); experiment: Antiinflammatory activity in mouse BV-2 cells assessed as inhibition of LPS-induced TNF-alpha production pre-incubated for 1 hr before LPS stimulation for 23 hrs by ELISA method
[8] = tested on: Cortical neurone; experiment: Toxicity in CD1 mouse primary cortical neurons assessed as effect on cell viability at =< 10 nM incubated for 24 hrs by CCK8 assay; format: cell-based; how it was run: as §1
[9] = Toxicity in CD1 mouse primary cortical neurons assessed as effect on cell viability at 25 nM incubated for 24 hrs by CCK8 assay; format: cell-based, Cortical neurone; conditions: read-out: Activity
How it was run: (§2)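 Primary cortical neuron cultures were exposed to compound alone at the stated concentration. Viability was measured by CCK8 and expressed as the percentage reduction in viable cells.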

[10] = Toxicity in CD1 mouse primary cortical neurons assessed as effect on cell viability at 50 nM incubated for 24 hrs by CCK8 assay; format: cell-based, Cortical neurone; conditions: read-out: Activity; how it was run: as §2
[11] = Toxicity in CD1 mouse primary cortical neurons assessed as effect on cell viability at 100 nM incubated for 24 hrs by CCK8 assay; format: cell-based, Cortical neurone; conditions: read-out: Activity; how it was run: as §2
[12] = tested on: Cortical neurone; experiment: Neuroprotective activity against amyloid beta (1 to 42) peptide-induced cytotoxicty in CD1 mouse primary cortical neurons assessed as increase in cell viability at 0.01 nM pre-incubated for 1 hr before amyloid beta (1 to 42) addition and measured after 24 hrs by CCK8 assay; format: functional
[13] = Stability in neurobasal cell culture medium supplemented with B-27 and N2 assessed as compound hydrolysis by LC-HR MS method; format: physicochemical; conditions: read-out: Drug degradation
How it was run: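 Compound was incubated in neurobasal culture medium containing B-27 and N2 at 37 °C for 24 h, with no enzyme present. The remaining compound concentration was then quantified by LC-HRMS.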

[14] = tested on: BV-2 (Mus musculus); experiment: Antiinflammatory activity in mouse BV-2 cells assessed as inhibition of LPS-induced TNF-alpha production at 10 nM pre-incubated for 1 hr before LPS stimulation for 23 hrs by ELISA method
[15] = tested on: BV-2 (Mus musculus); experiment: Antiinflammatory activity in mouse BV-2 cells assessed as inhibition of LPS-induced TNF-alpha production at 10 to 1000 nM pre-incubated for 1 hr before LPS stimulation for 23 hrs by ELISA method
[16] = tested on: Cortical neurone; experiment: Neuroprotective activity against amyloid beta (1 to 42) peptide-induced cytotoxicty in CD1 mouse primary cortical neurons assessed as increase in cell viability at 100 to 1000 nM pre-incubated for 1 hr before amyloid beta (1 to 42) addition and measured after 24 hrs by CCK8 assay; format: functional, cell-based
[17] = tested on: Cortical neurone; experiment: Toxicity in CD1 mouse primary cortical neurons assessed as effect on cell viability at 1000 nM incubated for 24 hrs by CCK8 assay; format: cell-based; conditions: 1 µM; how it was run: as §1

Compound	Activity [1]	Activity [2]	Activity [4]	Activity [6]	Activity [7]	other results
CC(C)[C@]12O[C@H]1[C@@H]1O[C@@]13[C@@]1(C)CCC4=C(COC4=O)[C@@H]1C[C@@H]1O[C@@]13C2=O [TRIPTONIDE]	inactive	Non-Toxic	–	–	–	inhibition at 0.02 µM [3]: 100%
CC(C)[C@]1(O)[C@H](O)[C@@H]2O[C@]23[C@]2(O[C@H]2C[C@H]2C4=C(CC[C@@]23C)C(=O)OC4)[C@@H]1O	Active	–	Non-Toxic	–	–	–
CC(C)[C@]12O[C@H]1[C@@H]1O[C@@]13[C@@]1(C)CCC4=C(COC4=O)[C@@H]1CC[C@@]3(O)[C@@H]2O	–	Non-Toxic	Non-Toxic	–	–	Activity [5]: Active
CC(C)[C@]12O[C@H]1[C@@H]1O[C@]13[C@]1(O[C@H]1C[C@H]1C4=C(CC[C@@]13C)C(=O)OC4)[C@H]2F	–	Non-Toxic	–	inactive	Dose-dependent effect	inhibition at 0.02 µM [3]: 100%
CC(C)[C@]1(O)[C@H](F)[C@@H]2O[C@]23[C@]2(O[C@H]2C[C@H]2C4=C(CC[C@@]23C)C(=O)OC4)[C@@H]1O	Active	–	Non-Toxic	–	–	–
CC(C)[C@]12O[C@H]1[C@@H]1O[C@]13[C@]1(O[C@H]1C[C@H]1C4=C(CC[C@@]13C)C(=O)OC4)[C@@H]2OC(=O)NC12CC3CC(C)(CC(C)(C3)C1)C2	–	Non-Toxic	–	Dose-dependent effect	Dose-dependent effect	Activity [8]: Non-Toxic; viability at 24 h, 0.025 µM [9]: 7.7%; viability at 24 h, 0.05 µM [10]: 32.8%; viability at 24 h, 0.1 µM [11]: 73.5%; Activity [12]: 100%; degraded [13]: 13%; inhibition at 0.01 µM [14]: 100%
CC(C)C1=C[C@@H]2O[C@@]23[C@@]2(C)CCC4=C(COC4=O)[C@@H]2C[C@@H]2O[C@@]23C1=O	–	Non-Toxic	Non-Toxic	–	Dose-dependent effect	Activity [5]: Active; Activity [15]: inactive
CC(C)[C@]12O[C@H]1[C@@H]1O[C@]13[C@]1(O[C@H]1C[C@H]1C4=C(CC[C@@]13C)C(=O)OC4)[C@@H]2O [TRIPTOLIDE]	–	–	–	100%	Dose-dependent effect	viability at 24 h, 0.025 µM [9]: 27.2%; viability at 24 h, 0.05 µM [10]: 62.8%; viability at 24 h, 0.1 µM [11]: 76.5%; Activity [12]: 100%; degraded [13]: 13%
CC(C)[C@]12O[C@H]1[C@@H]1O[C@]13[C@]1(O[C@H]1C[C@H]1C4=C(CC[C@@]13C)C(=O)OC4)[C@@H]2OC(=O)NC(C)(C)C	–	–	–	–	–	Activity [16]: inactive; Activity [17]: Toxic
